Series [1] can be described thus: Toxicity in Plasmodium vinckei petteri infected CD mice (Mus musculus) assessed as mortality at 10 mg/kg/day, intraperitoneally measured on day 5. It is filed as organism-based. More on the design: route intraperitoneal. The conditions noted are these: in vivo, ip, read-out: INH. The method in brief: (§1)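 4-day suppressive test in female CD mice (20 ± 2 g) infected on day 0 with 10^6 parasitized red cells in RPMI. Groups of five were dosed intraperitoneally on days 0–3 at 5 or 20 mg/kg; reference dosing was 1 or 10 mg/kg, with RPMI-alone controls. Parasitaemia was counted on day-4 Giemsa tail-blood smears. Survival was followed for three additional weeks.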

Another series relates to MCF7. As to the kind of experiment: Cytotoxicity against human MCF7 cells assessed as [3H]hypoxanthine incorporation. It is filed as cell-based. The method in brief:
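MCF-7 cells were grown in DMEM with 2 mM L-glutamine and 10% FCS at 37 °C, 5% CO2. Exponential-phase cells were trypsinized and seeded at 200 000 cells/mL. After 24 h, the medium was replaced with fresh medium containing compound at 0.01–100 µg/mL. Viability was read by [3H]hypoxanthine incorporation, and IC50 was taken graphically from dose-response curves.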

Series [2] can be described thus: Toxicity in Plasmodium vinckei petteri infected CD mice (Mus musculus) assessed as mortality at 10 mg/kg/day, intraperitoneally measured on day 1. As to conditions: in vivo, ip, read-out: INH. The format is organism-based. Set-up: route intraperitoneal. The method in brief:
as §1

A short description of series [3]: Toxicity in Plasmodium vinckei petteri infected CD mice (Mus musculus) assessed as mortality at 1 mg/kg/day, intraperitoneally measured on day 5. It is filed as organism-based. Set-up: route intraperitoneal. The conditions noted are these: in vivo, ip, read-out: INH. The method in brief: as §1
The nature of series [4]: Toxicity in Plasmodium vinckei petteri infected CD mice (Mus musculus) assessed as mortality at 10 mg/kg/day, intraperitoneally measured on day 15. As to conditions: in vivo, ip, read-out: INH. More on the design: route intraperitoneal. The format is organism-based. The method in brief:
as §1

Series [5] in a line: Toxicity in Plasmodium vinckei petteri infected CD mice (Mus musculus) assessed as mortality at 1 mg/kg/day, intraperitoneally measured on day 15. More on the design: route intraperitoneal. It is filed as organism-based. The conditions noted are these: in vivo, ip, read-out: INH. The method in brief:
as §1

The subject of series [6] is Plasmodium vinckei petteri. As to the kind of experiment: Antiplasmodial activity as reduced parasitaemia at day 5 in Plasmodium vinckei petteri infected CD mice (Mus musculus) at 1 mg/kg/day intraperitoneal dose. The format is functional. As to conditions: ip, 120 h. The method in brief:
(§2)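 Four-day suppressive test in female CD mice (20 ± 2 g), each infected on day 0 with 10^6 P. vinckei petteri-parasitized erythrocytes in RPMI. Groups of five received ip doses on days 0–3. Controls got RPMI alone. Parasitaemia was counted on Giemsa-stained tail-blood smears (≥5000 erythrocytes). % inhibition = (control − treated)/control × 100.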

Series [7] relates to Plasmodium vinckei petteri. Description: Antiplasmodial activity as reduced parasitaemia at day 5 in Plasmodium vinckei petteri infected CD mice (Mus musculus) at 10 mg/kg/day intraperitoneal dose. The format is functional. As to conditions: ip, 120 h. The method in brief: as §2
Series [8] can be described thus: Toxicity in Plasmodium vinckei petteri infected CD mice (Mus musculus) assessed as mortality at 1 mg/kg/day, intraperitoneally measured on day 1. The format is organism-based. More on the design: route intraperitoneal. The conditions noted are these: in vivo, ip, read-out: INH. The method in brief: as §1
Series [9] has as its system Plasmodium falciparum. As to the kind of experiment: Antiplasmodial activity against chloroquine-resistant Plasmodium falciparum FcM29 by [3H]hypoxanthine uptake. The format is functional, organism-based. The method in brief: (§3)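 Parasites kept in continuous culture per Trager and Jensen (modified) and synchronized every 48 h by 5% D-sorbitol lysis. Growth was read as [3H]hypoxanthine incorporation by the modified Desjardins method.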

Series [10] concerns Plasmodium falciparum. As to the kind of experiment: Inhibition of Plasmodium falciparum Pfnek1 at 50 uM. The method in brief: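 Kinase reaction in 20 mM Tris/HCl pH 7.5 with 20 mM MgCl2, 2 mM MnCl2, 0.25 µCi [γ-33P]ATP and 5 µg myelin basic protein as substrate. Compounds were tested at 50, 5 and 1 µM with equal DMSO in all reactions. Reactions were stopped in Laemmli buffer and run on SDS gel. Gels were Coomassie-stained, dried, autoradiographed and quantified by phosphorimaging as % remaining activity.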

Series [11] has as its system Plasmodium falciparum. Description: Antiplasmodial activity against chloroquine-resistant Plasmodium falciparum FcB1 by [3H]hypoxanthine uptake. The format is functional, organism-based. The method in brief:
as §3

Series [12] concerns Plasmodium falciparum. As to the kind of experiment: Inhibition of Plasmodium falciparum Pfnek1 at 1 uM. The method in brief: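 Compounds were tested at 50, 5 and 1 µM with equal DMSO in all reactions. Reactions were stopped with Laemmli buffer and run on SDS-PAGE. Remaining activity (%) was quantified by autoradiography and phosphorimaging; no IC50 was determined.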
In series [13] the test system is Plasmodium falciparum. Description: Antiplasmodial activity against chloroquine-sensitive Plasmodium falciparum F32 by [3H]hypoxanthine uptake. It is filed as functional, organism-based. The method in brief: as §3
Series [14] in a line: Selectivity index ratio of IC50 for human MCF7 cells to IC50 for chloroquine-sensitive Plasmodium falciparum F32. The format is functional. The method in brief: (§4)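 The ratio compares the MCF-7 IC50 with the parasite IC50. MCF-7 cells were grown in DMEM with 2 mM L-glutamine and 10% FCS at 37 °C, 5% CO2, and used in exponential growth. They were seeded at 200 000 cells/mL; after 24 h, compounds were added at 0.01–100 µg/mL. Viability was read by [3H]hypoxanthine incorporation and IC50 taken graphically from the curves. Parasite IC50s came from the [3H]hypoxanthine incorporation assay on synchronized cultures.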

The nature of series [15]: Toxicity in Plasmodium vinckei petteri infected CD mice (Mus musculus) assessed as mortality at 20 mg/kg/day, intraperitoneally measured on day 5. It is filed as organism-based. Set-up: route intraperitoneal. The conditions noted are these: in vivo, ip, read-out: INH. The method in brief: as §1
Series [16] in a line: Toxicity in Plasmodium vinckei petteri infected CD mice (Mus musculus) assessed as mortality at 20 mg/kg/day, intraperitoneally measured on day 1. The conditions noted are these: in vivo, ip, read-out: INH. Set-up: route intraperitoneal. It is filed as organism-based. The method in brief: as §1
The test system of series [17] is Plasmodium vinckei petteri. Description: Antiplasmodial activity as reduced parasitaemia at day 5 in Plasmodium vinckei petteri infected CD mice (Mus musculus) at 5 mg/kg/day intraperitoneal dose. The format is functional. The conditions noted are these: ip, 120 h. The method in brief:
as §2

The nature of series [18]: Toxicity in Plasmodium vinckei petteri infected CD mice (Mus musculus) assessed as mortality at 5 mg/kg/day, intraperitoneally measured on day 1. The conditions noted are these: in vivo, ip, read-out: INH. It is filed as organism-based. Set-up: route intraperitoneal. The method in brief:
as §1

Series [19] is described as follows: Toxicity in Plasmodium vinckei petteri infected CD mice (Mus musculus) assessed as mortality at 5 mg/kg/day, […] measured on day 5. As to conditions: in vivo, read-out: INH. The format is organism-based.
The nature of series [20]: Selectivity index ratio of IC50 for human MCF7 cells to IC50 for chloroquine-resistant Plasmodium falciparum FcB1. The format is functional. The method in brief:
as §4

Series [21] deals with Plasmodium vinckei petteri. Description: Antiplasmodial activity as reduced parasitaemia at day 5 in Plasmodium vinckei petteri infected CD mice (Mus musculus) at 20 mg/kg/day intraperitoneal dose. It is filed as functional. As to conditions: ip, 120 h. The method in brief:
as §2

Series [22] in a line: Selectivity index ratio of IC50 for human MCF7 cells to IC50 for chloroquine-resistant Plasmodium falciparum FcM29. It is filed as functional. The method in brief:
as §4

Series [23] is described as follows: Toxicity in Plasmodium vinckei petteri infected CD mice (Mus musculus) assessed as mortality at 20 mg/kg/day, intraperitoneally measured on day 15. The format is organism-based. Set-up: route intraperitoneal. As to conditions: in vivo, ip, read-out: INH. The method in brief:
as §1

A short description of series [24]: Toxicity in Plasmodium vinckei petteri infected CD mice (Mus musculus) assessed as mortality at 5 mg/kg/day, intraperitoneally measured on day 15. The format is organism-based. More on the design: route intraperitoneal. The conditions noted are these: in vivo, ip, read-out: INH. The method in brief: as §1

Experimental findings from ChEMBL document CHEMBL1157424, “Alisiaquinones and alisiaquinol, dual inhibitors of Plasmodium falciparum enzyme targets from a New Caledonian deep water sponge” (J Nat Prod, 2008) are described below.

The structures appear in SMILES notation. The source made the active and inactive calls. The rule behind the calls is not given here.

What is called IC50 is the concentration needed to halve the response being measured. As a reminder, the inhibition in vivo is the share of the control response that was lost under treatment. High values mean a strong effect, low ones a weak effect. In the case of `CCN(CC)CCCC(C)Nc1ccnc2cc(Cl)ccc12` (stereo not drawn) [CHLOROQUINE], the mortality in series [1] was 0%; in series [2], 0%; in [3], 0%; in series [4], 0%; in series [5], 100%; in series [8] it was 0%. Besides, the IC50 in the series on MCF7 is 12 µM. Further, the inhibition in vivo at 1 mg/kg/day in series [6] is 0%. The inhibition in vivo at 10 mg/kg/day in series [7] came out at 100%.
In general, inhibition refers to the change of the read-out against control, counted positive when it falls. Read a high inhibition as a response far below the control. In the case of `C[C@@]12CCC[C@]3(C)c4cc5c(O)ccc(O)c5cc4C(=O)[C@](O)(OC1)[C@H]23` [ALISIAQUINOL], the IC50 in the series with MCF7 came to 1.7 µM; in the series on Plasmodium falciparum [9], 7.9 µM; in the series on Plasmodium falciparum [11] it was 6.4 µM; in the series on Plasmodium falciparum [13] it was 9.9 µM. In addition, the outcome in the series with Plasmodium falciparum [10] was Active. The same compound displayed an inhibition in the series on Plasmodium falciparum [12] of 49%. The “Ratio IC50” value in series [14] was under 1.
As to `C[C@@]12CCC[C@]3(C)c4cc5c(cc4C(=O)[C@](O)(OC1)[C@H]23)C(=O)C1=C(NCCS1(=O)=O)C5=O` [ALISIAQUINONE C], the mortality in [15] came to 80%; in series [16], 60%; in [18] it was 0%; in series [19] it was 0%; in series [23], 100%; in series [24], 60%. Also, in series [17], the inhibition in vivo at 5 mg/kg/day was 36%. Further, the IC50 with MCF7 is 41 µM; in the series with Plasmodium falciparum [9], 0.08 µM; with Plasmodium falciparum [11], 0.21 µM; in the series on Plasmodium falciparum [13] it was 0.15 µM. Further, the “Ratio IC50” value in series [20] came out at 200; in [22], 500; in series [14] it was 270. Also, the result in the series with Plasmodium falciparum [12] was inactive. This compound showed an inhibition in vivo at 20 mg/kg/day in series [21] of 42%.
Consider `COC1=CC(=O)c2cc3c(cc2C1=O)C(=O)[C@]1(O)OC[C@@]2(C)CCC[C@@]3(C)[C@@H]21` [ALISIAQUINONE B], for which the IC50 with MCF7 stood at 0.8 µM; with Plasmodium falciparum [9] it was 2.6 µM; with Plasmodium falciparum [11] it was 8.4 µM; in the series on Plasmodium falciparum [13] it was 7.1 µM. For the same compound, in series [14], the “Ratio IC50” value is listed as under 1.
With `C[C@@]12CCC[C@]3(C)c4cc5c(cc4C(=O)[C@](O)(OC1)[C@H]23)C(=O)C=CC5=O` [ALISIAQUINONE A], the mortality in [15] is 100%; in series [16] it was 100%; in series [18] it was 0%; in [19], 0%; in series [23], 100%; in series [24] it was 40%. Besides, the inhibition in vivo at 5 mg/kg/day in [17] came to 63%. The IC50 with MCF7 was 36 µM; in the series with Plasmodium falciparum [9], 8.5 µM; with Plasmodium falciparum [11], 7.4 µM; in the series on Plasmodium falciparum [13], 9.1 µM. Besides, the outcome in the series with Plasmodium falciparum [10] was Active. Moreover, the “Ratio IC50” value in series [20] is given as 5; in [22], 4; in [14] it was 4. The same compound returned an inhibition with Plasmodium falciparum [12] of 41%.
